High-throughput results: PubChem, several laboratories
core dimer inh – blocks dimerization of HCV core protein | TR-FRET GST/Flag-core106 dimerization, 1536-well | inhibition, % at 5 µM | actives 0.33% (n = 300,000) | AID 1899;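 active = inhibition above the mean of all tested compounds plus 3 SD, set per screening campaign, cut at about 45% in these data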
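Material: GST/Flag-tagged HCV core106 proteins. Incubation: 4 h, 22.5 °C incubation. Read-out basis: inhibition (%) from 671 over 617 nm ratio. Measured by: TR-FRET, excitation 340 nm, emission 617 and 671 nm.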
DNA FID counter – fluorescent intercalator displacement, NS3 helicase counter-screen | inhibition, % at 7.9 µM | DNA fluorescent intercalator displacement, fluorescence | actives 0.17% (n = 290,000) | AID 1845; in the data active = inhibition above about 37%;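 note: 0% = vehicle and 100% = reference compound; higher means more ethidium bromide displaced from hairpin DNA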
pCIP destab – compounds decreasing mouse p/CIP protein stability. Q05BA5. F442A p/CIP-EGFP cells, EGFP fluorescence, 16 h. decrease of EGFP signal, % at 10 µM. actives 0.01% (n = 290,000). AID 1984;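 active = EGFP signal decrease of at least 30% at 10 µM or well 3 SD below plate mean, unless failing retest; inactive = the rest, including hits failing retest or dose response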
Target sequence (Q05BA5 1-1403): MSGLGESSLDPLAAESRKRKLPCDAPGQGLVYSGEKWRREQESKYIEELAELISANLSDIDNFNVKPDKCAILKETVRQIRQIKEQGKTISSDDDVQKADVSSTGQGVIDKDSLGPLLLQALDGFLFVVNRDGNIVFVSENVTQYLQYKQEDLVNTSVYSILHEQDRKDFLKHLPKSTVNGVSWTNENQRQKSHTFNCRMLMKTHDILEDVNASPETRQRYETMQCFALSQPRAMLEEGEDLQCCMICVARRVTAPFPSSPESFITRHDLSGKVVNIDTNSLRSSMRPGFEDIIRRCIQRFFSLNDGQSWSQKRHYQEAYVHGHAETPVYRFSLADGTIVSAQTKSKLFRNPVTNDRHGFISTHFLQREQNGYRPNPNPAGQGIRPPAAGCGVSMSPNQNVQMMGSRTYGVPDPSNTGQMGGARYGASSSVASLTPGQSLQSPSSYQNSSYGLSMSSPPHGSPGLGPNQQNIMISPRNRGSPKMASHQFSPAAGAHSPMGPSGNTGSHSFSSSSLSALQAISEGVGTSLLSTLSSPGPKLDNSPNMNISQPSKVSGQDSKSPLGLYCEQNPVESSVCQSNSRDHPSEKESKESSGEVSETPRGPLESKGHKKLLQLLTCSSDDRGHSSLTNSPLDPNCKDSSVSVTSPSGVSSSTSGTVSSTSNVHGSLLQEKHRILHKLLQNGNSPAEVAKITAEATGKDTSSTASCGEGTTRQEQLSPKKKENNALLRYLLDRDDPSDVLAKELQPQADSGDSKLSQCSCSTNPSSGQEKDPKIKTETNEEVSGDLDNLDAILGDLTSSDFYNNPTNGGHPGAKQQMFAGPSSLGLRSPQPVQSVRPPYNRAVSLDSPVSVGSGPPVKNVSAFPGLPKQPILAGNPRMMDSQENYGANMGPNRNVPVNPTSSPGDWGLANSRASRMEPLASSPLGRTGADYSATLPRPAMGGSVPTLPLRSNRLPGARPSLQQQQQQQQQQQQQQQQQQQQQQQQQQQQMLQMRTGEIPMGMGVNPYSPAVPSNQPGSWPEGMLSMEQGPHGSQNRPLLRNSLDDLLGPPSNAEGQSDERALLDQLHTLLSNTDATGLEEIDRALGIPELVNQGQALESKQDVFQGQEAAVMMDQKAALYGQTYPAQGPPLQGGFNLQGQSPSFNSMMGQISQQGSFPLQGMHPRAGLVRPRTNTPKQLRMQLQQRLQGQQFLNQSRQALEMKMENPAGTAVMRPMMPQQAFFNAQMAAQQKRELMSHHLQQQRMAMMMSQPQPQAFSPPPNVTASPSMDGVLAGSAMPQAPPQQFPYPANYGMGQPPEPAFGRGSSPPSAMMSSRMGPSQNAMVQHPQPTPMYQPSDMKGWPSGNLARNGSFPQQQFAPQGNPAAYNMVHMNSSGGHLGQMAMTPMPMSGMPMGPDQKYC
GPR7 antag – blocks human GPR7 receptor signaling; P48145; GPR7-expressing cells, fluorescence antagonist assay; inhibition, % at 4.4 µM; actives 1.1% (n = 290,000); AID 1861; in the data active = inhibition above about 16%, passing the limit was not always enough;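 note: cells stimulated with the agonist NPW; 0% = agonist with vehicle and 100% = vehicle without agonist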
NS3 helicase inh – blocks Hepatitis C virus NS3 helicase unwinding | actives 0.56% (n = 290,000) | NS3 helicase DNA unwinding, Cy5 molecular beacon fluorescence | inhibition, % at 10.9 µM;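 active = inhibition above the mean of all tested compounds plus 3 SD, set per campaign, cut at about 35% in these data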;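 note: 0% = DMSO wells and 100% = thioflavine S control wells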
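assay system = NS3 helicase fragment of HCV | buffer or medium = MOPS pH 6.5, MgCl2, DTT, Tween20, BSA | timing = 60 min unwinding reaction at 25 °C after ATP addition | signal = Cy5 beacon fluorescence read at start and 1 h | read-out basis = % inhibition of unwinding | control set = low DMSO, high thioflavine S at 110 µM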
* hit, by the source's call; nt = no result shown. This is a sample that favours compounds with a hit; in the whole collection about 1.9% have one here.

SMILES | core dimer inh | DNA FID counter | pCIP destab | GPR7 antag | NS3 helicase inh
CCOc1cc(CNCCc2ccc(S(N)(=O)=O)cc2)ccc1OCc1ccc(Cl)cc1 | -14 | 37* | -16 | 51* | -91
Cn1c(CC(=O)c2ccc(Br)cc2)[n+](C)c2ccccc21 | 0 | 5 | 8 | -7 | 2
CS(=O)(=O)N(CC(=O)N1CCN(Cc2ccccc2)CC1)Cc1ccccc1 | -1 | -15 | 0 | 16* | -2
O=C(c1ccccc1)c1ccc2nc(-c3ccco3)c(-c3ccco3)nc2c1 | 47* | -18 | -10 | -4 | 34
O=C(CCNC(=O)C1CCN(S(=O)(=O)c2ccccc2)CC1)NCc1ccc(Cl)cc1Cl | 5 | -54 | -18 | -10 | -10
Cc1ccc(N2C(=O)/C(=C\c3ccco3)SC2=S)cc1 | 37 | -2 | -16 | -5 | 31
CCc1ccc(S(=O)(=O)/N=C2\C=C(Nc3ccc(C(=O)O)cc3)C(=O)c3ccccc32)cc1 | -2 | 5 | -22 | -29 | -4
COc1cc(NC(=O)CCc2nnc3ccc(N4CCN(C)CC4)nn23)cc(OC)c1 | -20 | 4 | -15 | 5 | 10
O=C(COc1ccccc1Br)N1CCN(C(=O)c2ccco2)CC1 | -2 | -18 | -11 | -14 | 20
Cc1ccc(C(C)C)c(OCc2nn(CC(=O)c3ccc(OC(F)F)cc3)c3[n+]2CCCCC3)c1 | -6 | 37* | -11 | 20 | -70
CC1CCCC(NC(=O)CN2C(=O)c3cccnc3Oc3ccc(Cl)cc32)C1C (configuration not stated) | 0 | -24 | -5 | 18 | 4
Cc1ccc(CN2CCSc3ccc(C(=O)N4CCOCC4)cc32)cc1 | -6 | -47 | 2 | -17 | 2
CC(=O)c1ccc(N2CCN(S(=O)(=O)c3c(C)[nH]c(C)c3C(=O)N3CCCCC3)CC2)cc1 | 0 | -48 | 12 | 2 | -4
Cc1ccc(NC(=O)Cn2nc(C)c3ccccc3c2=O)cc1F | 3 | -4 | -5 | 19* | -3
CC(=O)/C(=N/Nc1ccccc1)Sc1nnc(C(O)c2ccccc2)n1-c1ccccc1 (configuration not stated) | 10 | -34 | 8 | 24* | 13
Cc1ccc(NC(=O)c2cc(NC(=O)/C=C\C(=O)O)ccc2N2CCCCC2)cc1 | 22 | -46 | -9 | -30 | 28
Cc1ccc(-n2cc(CN3CCC(CO)(Cc4ccccc4)CC3)cn2)cc1 | -7 | 24 | -7 | 20* | -40
Cc1cccc[n+]1CCCCCCCCCC[n+]1ccccc1C | 0 | 13 | 4 | 0 | 5
O=C1N=C(N2CCN(c3cccc4ccccc34)CC2)S/C1=C/c1cccs1 | 67* | -1 | -16 | -9 | -6
c1ccc(-[n+]2nc(Nc3cccc4ccccc34)sc2-c2c3ccccc3cc3ccccc23)cc1 | 60* | nt | nt | nt | nt
O=C(c1cccc(S(=O)(=O)NCc2ccccc2)c1)N1CCCC(C(F)(F)F)C1 (configuration not stated) | 2 | nt | nt | nt | nt
CC(C)(C)OC(=O)N1CCC(c2c(C(=O)O)cnn2-c2ccccc2Cl)CC1 | 0 | -45 | 7 | 5 | 4
